# Bioassay records as filed in PubChem BioAssay.
# Sampled rows, rich in hits. Any-hit rate of the full collection: about 3.9%.
# UPR CHOP act = apoptotic UPR (CHOP) activation. CHO-CHOP luciferase reporter, luminescence; percent of tunicamycin response over DMSO baseline. activation, % at 10 µM. hit rate 0.34% among 330,000;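 active = at 10 µM dose, activation of 40% or more, normalized to positive control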;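 also: 100% = tunicamycin at 10 µg/mL and 0% = DMSO alone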
#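 Assay system: CHO cells with stable CHOP pathway luciferase reporter; Buffer or medium: F12 plus 10% serum; Times: 16-18 h cell attachment, then 6 h compound exposure, 37 °C; Signal: luciferase luminescence; Read-out basis: percent activation relative to tunicamycin control; Control set: tunicamycin high control, DMSO low control.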
# UPR XBP1 act = activators of adaptive arm of unfolded protein response (XBP1); CHO-XBP1 luciferase reporter, IRE1-XBP1 UPR activation, luminescence; percent of tunicamycin response, DMSO as zero; activation, % at 20 µM; hit rate 0.33% among 330,000; AID 463104;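 active = versus positive control, 20 µM dose yields 30% or more activation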;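 also: 100% = tunicamycin at 10 µg/mL and 0% = DMSO only wells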
#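 Assay system: CHO-XBP1 luciferase reporter cells; Schedule: 6 h treatment, 37 °C; Detection: glow luminescence from Steady-Glo reagent; Benchmarks: high control tunicamycin 10 µg/mL final, low control DMSO vehicle only.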
# TIM10 inh = growth inhibitors of TIM10 yeast strain; inhibition, % at 10 µM; hit rate 1.4% among 330,000; S. cerevisiae TIM10 strain growth, BacTiter-Glo luminescence, 24 h;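 active = inhibition of 40% or more at the single tested concentration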;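 also: wild-type TIM10 isogenic control strain grown at permissive 25 °C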
# tim10-1 inh = inhibits growth of tim10-1 mutant yeast; inhibition, % at 20 µM; S. cerevisiae tim10-1 ts strain growth, BacTiter-Glo, 24 h; hit rate 2.2% among 330,000;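 active = inhibition of at least 40%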;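 also: mutant grown at 25 °C; 0% = DMSO wells with yeast and 100% = wells holding no yeast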
# tim23-1 inh = tim23-1 yeast growth inhibition | S. cerevisiae tim23-1 growth, BacTiter-Glo luminescence, 24 h | inhibition, % at 20 µM | hit rate 1.3% among 330,000;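 active = growth inhibition of the mutant yeast at or above 50%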;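 also: temperature-sensitive mutant grown at 25 °C; plate controls were DMSO-treated mutant yeast for no effect and medium wells lacking yeast for full effect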
# tim23-1 conf = confirmation of tim23-1 mutant yeast growth inhibitors | shares compounds with tim23-1 inh | S. cerevisiae tim23-1 growth, BacTiter-Glo luminescence, 24 h | inhibition, % at 20 µM | hit rate 83% among 4,400;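 active = inhibition above about 39% in either of two replicate wells at 20 µM, limit read from the data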;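 also: temperature-sensitive tim23-1 mutant grown at 25 °C; 0% = DMSO wells with yeast and 100% = medium wells without yeast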
# * marks the source's active call; other numbers are inactive results; nt = no result shown.
SMILES,UPR CHOP act,UPR XBP1 act,TIM10 inh,tim10-1 inh,tim23-1 inh,tim23-1 conf
O=[N+]([O-])c1cccc(NC(=S)N2CCc3ccccc3C2)c1,3,3,34,29,52*,55*
COc1ccc(NC(=S)NC2CC3CCC2C3)c(OC)c1 (centres undefined),1,0,26,22,63*,11
CC1(c2nnc(Cc3ccccc3)o2)CC(c2ccccc2Br)=NO1 (centres undefined),-2,-3,-5,4,1,nt
CCCCCCc1ccc(-c2ncc(N)cn2)cc1,1,0,4,39,53*,41*
C=CCc1c(C)nc(SCc2ccccc2)[nH]c1=O,-1,-5,0,-5,35,nt
CCN(CC)c1ccc2c(C)cc(=O)oc2c1,0,3,-11,4,31,nt
CCOC(=O)C1=CN(Cc2cccc(F)c2)S(=O)(=O)N(C)C1c1cccc(OC)c1 (centres undefined),-1,-3,6,22,52*,32
CCOC(=O)C(=CNNc1ccccc1)C(=O)OCC,0,1,20,40,52*,79*
Cc1ccc(CNC(=O)COC(=O)CCOc2ccc(C)cc2)cc1,0,2,9,29,10,nt
Cc1ccnc(NC(=O)c2cc(F)c(F)cc2Cl)n1,-1,3,20,28,62*,47*
COc1cccc(NC(=O)NCc2ccccc2Cl)c1,5,1,19,7,-8,nt
CC12CC3CC(C)(C1)CC(C(=O)NCc1cccnc1)(C3)C2,-2,-2,-6,10,23,nt
O=C(Oc1ccc(Cl)c2cccnc12)c1ccco1,38,9,23,27,52*,46*
N#C/C(=C\c1cccs1)C(=O)c1ccccc1Cl,4,-1,19,16,62*,57*
CCC(NC(=S)NCc1ccc(F)cc1)c1ccccc1 (centres undefined),0,-2,29,36,34,nt
COc1cnc(-c2ccccn2)nc1Oc1ccc(Cl)cc1,-1,5,-10,28,40,nt
CC1CC(C)CN(S(=O)(=O)CCNC(=O)c2ccccc2)C1 (centres undefined),0,-2,5,7,-2,nt
COc1cccc(/C(C)=N/Nc2ccc(S(=O)(=O)N3CCCCC3)cn2)c1,1,-5,39,27,51*,44*
Cc1ccc(-c2c3c(nc4sc(C(N)=O)c(N)c24)CCCC3)o1,-1,2,2,36,50*,48*
O=C1OCCC1Sc1nc2ccccc2c(=O)n1Cc1ccc(F)cc1 (centres undefined),0,1,26,33,50*,23
CC(OC(=O)c1ccc(Cl)cc1)C(=O)NCC1CCCCC1 (centres undefined),0,-2,-6,-10,26,nt
Cc1ccc(S(=O)(=O)Nc2ccc(-c3csc(-c4ccccc4)n3)cc2)cc1,0,-2,23,33,25,nt
COc1ccc(NC(=O)c2nc[nH]c2C(=O)NCCCCCNC(=O)OC(C)(C)C)cc1,3,3,7,-24,-2,nt
CC(NC(=O)c1ccc(NC(=O)CC2SC(N3CCCC3)=NC2=O)cc1)c1ccccc1 (centres undefined),-2,-3,-1,8,9,nt
C=CCc1ccccc1OCC(=O)N/N=C/c1ccc(OC(C)=O)cc1OC(C)=O,-3,1,36,20,63*,55*
COc1ccc(C(=O)COC(=O)c2cncc(Br)c2)cc1,4,-1,15,-15,65*,75*
Cc1ccc2cc3cc(C(=O)NC4CC4)oc3nc2c1,7,0,32,3,13,nt
S=C(NCCc1cccc(Cl)c1)NCc1ccccc1,5,-1,30,36,56*,34
O=C(CCCN1C(=O)/C(=C/c2ccccc2OC(F)F)SC1=S)Nc1cccnc1,0,-2,24,16,51*,52*
